Source: publication PMC2193282 (The Journal of Experimental Medicine, 2000)

Tested on: epidermal Langerhans cells
Assay: Langerhans cell migration assay
Type: in vivo, BALB/c mice
Details: 24 h after topical application of 0.5% DNFB on ear (Fig. 5 A)
Summary of the method: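 Ears were harvested 24 h later. Epidermal sheets were separated (0.5 M ammonium thiocyanate, 20 min, 37°C), acetone-fixed and stained with FITC anti-IA mAb 2G9. IA+ cells were counted at ×400 in 10 fields/sample; 5–15 mice/group.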

O=[N+]([O-])c1ccc(F)c([N+](=O)[O-])c1 [DNFB, dinitrofluorobenzene]
reduction of epidermal Langerhans cell density: ~35%
